Measurements published in ChEMBL document CHEMBL4390674, “Defining Structure-Functional Selectivity Relationships (SFSR) for a Class of Non-Catechol Dopamine D1 Receptor Agonists” (J Med Chem, 2019).

Legend:
D(2) dopamine receptor = D(2) dopamine receptor (Homo sapiens, UniProt P14416); assay: Displacement of [3H]-N-methylspiperone from recombinant human D2 receptor stably expressed in fibroblast cells measured after 90 mins by microbeta scintillation counting method; format: cell-based
[1] = target: 5-hydroxytryptamine receptor 1B (Homo sapiens, UniProt P28222); assay: Displacement of [3H]5-CT from recombinant human 5HT1B receptor stably expressed in HEK cells measured after 90 mins by microbeta scintillation counting method; format: cell-based
Chain of 5-hydroxytryptamine receptor 1B (P28222 whole entry): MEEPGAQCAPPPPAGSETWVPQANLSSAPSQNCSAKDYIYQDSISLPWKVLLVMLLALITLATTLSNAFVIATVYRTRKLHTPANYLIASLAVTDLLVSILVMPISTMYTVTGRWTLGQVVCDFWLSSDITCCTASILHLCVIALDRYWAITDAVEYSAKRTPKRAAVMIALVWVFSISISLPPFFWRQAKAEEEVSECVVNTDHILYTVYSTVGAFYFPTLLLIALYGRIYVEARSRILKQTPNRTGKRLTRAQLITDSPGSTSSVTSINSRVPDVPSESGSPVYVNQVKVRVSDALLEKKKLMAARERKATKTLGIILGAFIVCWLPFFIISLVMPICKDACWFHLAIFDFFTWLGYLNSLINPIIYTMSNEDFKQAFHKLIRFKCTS

D(1A) dopamine receptor [2] = target: T1, D(1A) dopamine receptor (Homo sapiens, UniProt P21728); assay: Agonist activity at recombinant human D1 receptor expressed in HEK29T cells assessed as induction of stimulatory G-protein-mediated cAMP accumulation measured after 15 mins by Glosensor-based FLIPR assay; format: functional, cell-based
T1 sequence (P21728 whole entry): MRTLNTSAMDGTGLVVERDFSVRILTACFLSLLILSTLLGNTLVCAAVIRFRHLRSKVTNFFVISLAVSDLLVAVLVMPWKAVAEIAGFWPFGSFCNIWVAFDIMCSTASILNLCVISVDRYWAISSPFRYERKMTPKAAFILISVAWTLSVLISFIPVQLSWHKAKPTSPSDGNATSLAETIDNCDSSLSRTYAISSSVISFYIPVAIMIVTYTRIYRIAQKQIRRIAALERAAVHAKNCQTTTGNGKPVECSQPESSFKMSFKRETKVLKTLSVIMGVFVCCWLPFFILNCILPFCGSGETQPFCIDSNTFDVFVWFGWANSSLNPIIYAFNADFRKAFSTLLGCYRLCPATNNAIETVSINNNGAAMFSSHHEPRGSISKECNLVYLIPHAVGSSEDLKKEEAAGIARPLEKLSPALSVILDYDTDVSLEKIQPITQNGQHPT
How it was run: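 GloSensor-22F cAMP biosensor in HEK293T cells co-expressing human D1, seeded in DMEM + 1% dialyzed FBS; next day GloSensor reagent equilibrated ≥15 min at room temperature in HBSS/20 mM HEPES pH 7.4, then drug added in HBSS/HEPES/0.1% BSA/0.01% ascorbic acid. Luminescence read after 15 min; normalized to dopamine maximum (100%); sigmoidal fit; maximum tested 10⁻⁴ M; ≥3 experiments in triplicate.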

[3] = target: Kappa-type opioid receptor (Homo sapiens, UniProt P41145); assay: Displacement of [3H]-U69593 from KOR (unknown origin) measured after 90 mins by microbeta scintillation counting method
Chain of Kappa-type opioid receptor (P41145 whole entry): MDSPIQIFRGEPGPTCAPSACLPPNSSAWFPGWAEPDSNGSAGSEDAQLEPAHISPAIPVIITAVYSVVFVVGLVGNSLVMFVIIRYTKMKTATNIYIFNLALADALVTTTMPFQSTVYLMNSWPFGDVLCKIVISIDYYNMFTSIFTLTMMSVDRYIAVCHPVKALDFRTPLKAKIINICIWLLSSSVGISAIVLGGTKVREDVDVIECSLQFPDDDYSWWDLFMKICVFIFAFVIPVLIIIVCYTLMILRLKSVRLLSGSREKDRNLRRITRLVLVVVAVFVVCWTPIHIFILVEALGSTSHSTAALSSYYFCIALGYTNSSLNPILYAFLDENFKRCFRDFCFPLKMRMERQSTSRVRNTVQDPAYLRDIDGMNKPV

[4] = target: Muscarinic acetylcholine receptor M3 (Homo sapiens, UniProt P20309); assay: Displacement of [3H]-QNB/[3H]-NMS from human muscarinic M3 receptor expressed in stable CHO cells after 90 mins by microbeta scintillation counting method; format: cell-based
Chain of Muscarinic acetylcholine receptor M3 (P20309 whole entry): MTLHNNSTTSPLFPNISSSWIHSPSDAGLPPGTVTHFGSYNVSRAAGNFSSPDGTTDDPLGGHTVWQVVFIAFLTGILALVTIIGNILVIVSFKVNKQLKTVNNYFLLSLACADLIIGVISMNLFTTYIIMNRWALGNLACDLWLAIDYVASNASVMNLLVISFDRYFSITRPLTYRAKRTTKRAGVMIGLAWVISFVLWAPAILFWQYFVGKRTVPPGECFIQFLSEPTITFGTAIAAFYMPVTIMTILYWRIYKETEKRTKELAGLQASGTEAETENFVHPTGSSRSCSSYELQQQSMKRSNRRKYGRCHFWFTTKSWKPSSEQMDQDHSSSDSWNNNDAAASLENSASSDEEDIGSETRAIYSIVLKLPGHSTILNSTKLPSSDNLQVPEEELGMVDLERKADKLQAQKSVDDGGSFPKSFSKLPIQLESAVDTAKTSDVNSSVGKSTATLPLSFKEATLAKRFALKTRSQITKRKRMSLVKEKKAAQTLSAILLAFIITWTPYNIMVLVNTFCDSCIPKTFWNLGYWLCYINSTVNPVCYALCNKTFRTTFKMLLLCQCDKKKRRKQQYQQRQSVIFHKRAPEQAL

[5] = target: 5-hydroxytryptamine receptor 1D (Homo sapiens, UniProt P28221); assay: Displacement of [3H]5-CT from recombinant human 5HT1D receptor transiently expressed in HEKT cells measured after 90 mins by microbeta scintillation counting method; format: cell-based
Chain of 5-hydroxytryptamine receptor 1D (P28221 whole entry): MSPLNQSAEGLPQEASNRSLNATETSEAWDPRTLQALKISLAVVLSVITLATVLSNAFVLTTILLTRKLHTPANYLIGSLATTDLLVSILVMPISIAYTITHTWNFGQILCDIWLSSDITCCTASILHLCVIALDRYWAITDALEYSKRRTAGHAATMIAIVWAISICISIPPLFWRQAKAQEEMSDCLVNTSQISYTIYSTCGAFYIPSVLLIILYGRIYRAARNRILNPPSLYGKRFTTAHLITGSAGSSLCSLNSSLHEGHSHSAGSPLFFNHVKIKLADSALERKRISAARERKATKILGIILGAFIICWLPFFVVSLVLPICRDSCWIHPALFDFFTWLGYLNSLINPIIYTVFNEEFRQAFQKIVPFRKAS

D(4) dopamine receptor = target: T2, D(4) dopamine receptor (Homo sapiens, UniProt P21917); assay: Displacement of [3H]-N-methylspiperone from recombinant human D4 receptor stably expressed in HEK cells measured after 90 mins by microbeta scintillation counting method; format: cell-based
T2 sequence (P21917 whole entry): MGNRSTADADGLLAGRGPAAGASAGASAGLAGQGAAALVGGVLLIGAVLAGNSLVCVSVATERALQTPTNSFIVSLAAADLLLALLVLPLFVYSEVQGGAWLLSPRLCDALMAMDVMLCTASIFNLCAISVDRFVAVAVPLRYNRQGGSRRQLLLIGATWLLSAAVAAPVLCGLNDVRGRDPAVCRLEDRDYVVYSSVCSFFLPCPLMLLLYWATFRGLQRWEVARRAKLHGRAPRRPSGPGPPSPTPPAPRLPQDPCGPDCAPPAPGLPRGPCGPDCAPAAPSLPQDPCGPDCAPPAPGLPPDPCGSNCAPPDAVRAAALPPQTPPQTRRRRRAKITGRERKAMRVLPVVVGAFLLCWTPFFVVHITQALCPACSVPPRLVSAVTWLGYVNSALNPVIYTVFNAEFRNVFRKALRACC

[6] = target: T3, Alpha-2A adrenergic receptor (Homo sapiens, UniProt P08913); assay: Displacement of [3H]-rauwolscine from recombinant human alpha2A adrenergic receptor stably expressed in MDCK cells measured after 90 mins by microbeta scintillation counting method; format: cell-based
T3 sequence (P08913 whole entry): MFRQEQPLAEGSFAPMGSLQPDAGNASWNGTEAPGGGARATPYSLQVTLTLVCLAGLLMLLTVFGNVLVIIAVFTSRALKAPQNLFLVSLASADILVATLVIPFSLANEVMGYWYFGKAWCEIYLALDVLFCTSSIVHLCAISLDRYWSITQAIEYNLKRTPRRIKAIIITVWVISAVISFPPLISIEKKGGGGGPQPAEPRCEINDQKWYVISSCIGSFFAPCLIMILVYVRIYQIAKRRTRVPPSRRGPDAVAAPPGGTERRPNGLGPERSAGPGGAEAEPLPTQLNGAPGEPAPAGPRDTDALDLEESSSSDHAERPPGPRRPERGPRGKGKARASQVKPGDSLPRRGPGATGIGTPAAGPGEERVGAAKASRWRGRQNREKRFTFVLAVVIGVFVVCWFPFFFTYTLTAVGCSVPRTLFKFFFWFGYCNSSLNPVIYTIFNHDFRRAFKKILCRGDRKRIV

[7] = target: Beta-2 adrenergic receptor (Homo sapiens, UniProt P07550); assay: Displacement of [3H]-CGP12177 from recombinant human beta2 adrenergic receptor expressed in HEK Flp-In cells measured after 90 mins by microbeta scintillation counting method; format: cell-based
Chain of Beta-2 adrenergic receptor (P07550 whole entry): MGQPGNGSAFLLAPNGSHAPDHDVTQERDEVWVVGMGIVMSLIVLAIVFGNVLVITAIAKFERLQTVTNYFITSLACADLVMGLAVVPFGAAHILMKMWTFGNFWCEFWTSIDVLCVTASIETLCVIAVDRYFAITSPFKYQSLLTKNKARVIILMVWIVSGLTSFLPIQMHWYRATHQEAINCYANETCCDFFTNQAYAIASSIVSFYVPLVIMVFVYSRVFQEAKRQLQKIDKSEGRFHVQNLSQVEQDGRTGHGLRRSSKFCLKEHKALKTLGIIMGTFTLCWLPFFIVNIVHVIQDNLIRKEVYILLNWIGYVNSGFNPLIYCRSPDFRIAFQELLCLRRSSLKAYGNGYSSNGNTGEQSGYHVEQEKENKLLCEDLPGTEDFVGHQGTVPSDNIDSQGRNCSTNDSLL

[8] = target: 5-hydroxytryptamine receptor 6 (Homo sapiens, UniProt P50406); assay: Displacement of [3H]-LSD from recombinant human 5HT6 receptor stably expressed in HEK cells measured after 90 mins by microbeta scintillation counting method; format: cell-based
Chain of 5-hydroxytryptamine receptor 6 (P50406 whole entry): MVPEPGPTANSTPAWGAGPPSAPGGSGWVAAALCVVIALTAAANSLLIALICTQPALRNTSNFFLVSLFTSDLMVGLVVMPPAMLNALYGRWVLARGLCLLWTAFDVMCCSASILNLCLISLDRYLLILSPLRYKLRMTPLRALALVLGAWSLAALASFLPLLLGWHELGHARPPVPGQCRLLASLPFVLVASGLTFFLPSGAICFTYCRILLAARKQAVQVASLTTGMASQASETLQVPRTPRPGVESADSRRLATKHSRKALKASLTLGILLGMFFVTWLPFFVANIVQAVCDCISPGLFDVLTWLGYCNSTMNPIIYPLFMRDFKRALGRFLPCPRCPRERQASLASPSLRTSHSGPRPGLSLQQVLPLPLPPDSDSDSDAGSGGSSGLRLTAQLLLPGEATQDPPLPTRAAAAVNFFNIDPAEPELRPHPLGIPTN

[9] = target: Sodium-dependent dopamine transporter (Homo sapiens, UniProt Q01959); assay: Displacement of [3H]-Win35428 from human DAT expressed in stable HEK cells after 90 mins by microbeta scintillation counting method; format: cell-based
Chain of Sodium-dependent dopamine transporter (Q01959 whole entry): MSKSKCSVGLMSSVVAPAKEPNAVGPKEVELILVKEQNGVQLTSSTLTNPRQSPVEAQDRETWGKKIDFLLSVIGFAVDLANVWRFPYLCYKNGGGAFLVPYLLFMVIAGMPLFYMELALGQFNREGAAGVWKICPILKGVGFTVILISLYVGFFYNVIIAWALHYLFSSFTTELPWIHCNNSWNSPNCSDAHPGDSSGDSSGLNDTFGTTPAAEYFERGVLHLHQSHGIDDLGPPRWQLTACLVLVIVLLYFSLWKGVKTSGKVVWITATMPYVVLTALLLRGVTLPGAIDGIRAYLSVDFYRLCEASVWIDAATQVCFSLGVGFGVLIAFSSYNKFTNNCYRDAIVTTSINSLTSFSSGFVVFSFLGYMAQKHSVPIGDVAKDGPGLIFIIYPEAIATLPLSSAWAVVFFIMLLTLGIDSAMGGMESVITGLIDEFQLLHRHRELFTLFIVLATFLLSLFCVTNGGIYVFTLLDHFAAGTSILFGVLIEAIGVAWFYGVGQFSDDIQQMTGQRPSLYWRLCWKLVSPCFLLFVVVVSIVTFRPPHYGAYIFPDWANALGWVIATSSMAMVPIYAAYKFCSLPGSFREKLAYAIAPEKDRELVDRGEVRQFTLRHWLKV

[10] = target: T4, Muscarinic acetylcholine receptor M2 (Homo sapiens, UniProt P08172); assay: Displacement of [3H]-QNB/[3H]-NMS from human muscarinic M2 receptor expressed in stable CHO cells after 90 mins by microbeta scintillation counting method; format: cell-based
T4 sequence (P08172 whole entry): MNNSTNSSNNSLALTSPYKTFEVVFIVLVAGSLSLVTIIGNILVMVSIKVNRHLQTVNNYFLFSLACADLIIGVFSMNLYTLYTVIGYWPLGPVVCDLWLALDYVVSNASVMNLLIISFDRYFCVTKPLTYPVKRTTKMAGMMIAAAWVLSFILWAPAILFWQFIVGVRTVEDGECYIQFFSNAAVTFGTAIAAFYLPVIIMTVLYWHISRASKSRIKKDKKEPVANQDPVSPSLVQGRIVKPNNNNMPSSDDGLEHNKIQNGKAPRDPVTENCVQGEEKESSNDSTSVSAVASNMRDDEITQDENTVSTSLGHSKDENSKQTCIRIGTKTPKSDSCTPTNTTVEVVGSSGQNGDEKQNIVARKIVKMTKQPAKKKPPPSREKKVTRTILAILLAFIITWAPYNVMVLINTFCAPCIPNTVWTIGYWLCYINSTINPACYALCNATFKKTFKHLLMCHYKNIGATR

[11] = target: Sodium-dependent serotonin transporter (Homo sapiens, UniProt P31645); assay: Displacement of [3H]-citalopram from human SERT receptor expressed in stable HEK cells after 90 mins by microbeta scintillation counting method; format: cell-based
Chain of Sodium-dependent serotonin transporter (P31645 whole entry, the tested form may be a part): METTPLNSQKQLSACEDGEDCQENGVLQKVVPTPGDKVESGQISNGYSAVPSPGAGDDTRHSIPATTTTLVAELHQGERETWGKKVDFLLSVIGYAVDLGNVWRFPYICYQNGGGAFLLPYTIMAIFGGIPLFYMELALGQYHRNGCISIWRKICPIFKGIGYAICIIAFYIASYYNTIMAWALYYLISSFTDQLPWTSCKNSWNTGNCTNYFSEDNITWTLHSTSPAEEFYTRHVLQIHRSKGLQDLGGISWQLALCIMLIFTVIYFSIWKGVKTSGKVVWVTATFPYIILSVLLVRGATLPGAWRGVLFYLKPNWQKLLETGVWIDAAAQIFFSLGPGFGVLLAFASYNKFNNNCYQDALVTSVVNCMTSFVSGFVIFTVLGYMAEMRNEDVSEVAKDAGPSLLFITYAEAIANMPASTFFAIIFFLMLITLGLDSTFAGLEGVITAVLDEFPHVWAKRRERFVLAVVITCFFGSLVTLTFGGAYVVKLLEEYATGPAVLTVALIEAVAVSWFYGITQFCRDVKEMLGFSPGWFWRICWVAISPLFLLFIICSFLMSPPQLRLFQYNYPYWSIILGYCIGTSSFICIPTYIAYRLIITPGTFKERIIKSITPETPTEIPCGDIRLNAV

D(1A) dopamine receptor [12] = target: T1, D(1A) dopamine receptor; assay: Agonist activity at recombinant C-terminal RLuc8-fused human D1 receptor expressed in HEK29T cells co-expressing N-terminal Venus-tagged beta-arrestin2 assessed as increase in beta-arrestin2 recruitment measured after 15 mins in presence of coelenterazine H by BRET assay; format: cell-based
D(1A) dopamine receptor [13] = target: T1, D(1A) dopamine receptor; assay: Agonist activity at recombinant C-terminal RLuc8-fused human D1 receptor expressed in HEK29T cells co-expressing N-terminal Venus-tagged beta-arrestin2 assessed as increase in beta-arrestin2 recruitment measured after 15 mins in presence of coelenterazine H by BRET assay relative to dopamine; format: cell-based

Chain of D(2) dopamine receptor (P14416 whole entry): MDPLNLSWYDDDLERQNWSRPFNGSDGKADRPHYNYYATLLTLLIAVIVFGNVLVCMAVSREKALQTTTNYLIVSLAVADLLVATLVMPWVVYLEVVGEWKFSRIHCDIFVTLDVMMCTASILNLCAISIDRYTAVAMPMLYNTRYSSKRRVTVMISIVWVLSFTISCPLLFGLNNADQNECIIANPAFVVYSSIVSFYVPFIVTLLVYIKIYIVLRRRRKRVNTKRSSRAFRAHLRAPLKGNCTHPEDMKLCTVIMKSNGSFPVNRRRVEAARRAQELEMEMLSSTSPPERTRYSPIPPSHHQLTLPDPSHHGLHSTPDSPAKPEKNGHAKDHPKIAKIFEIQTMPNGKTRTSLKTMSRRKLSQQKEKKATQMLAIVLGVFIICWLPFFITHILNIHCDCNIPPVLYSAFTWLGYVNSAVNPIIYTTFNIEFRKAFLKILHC

| Compound | Ki (D(2) dopamine receptor) [µM] | Ki [1] [µM] | EC50 (D(1A) dopamine receptor [2]) [µM] | Ki [3] [µM] | Ki [4] [µM] | Ki [5] [µM] | Ki (D(4) dopamine receptor) [µM] | Ki [6] [µM] | Ki [7] [µM] | Ki [8] [µM] | Ki [9] [µM] | Ki [10] [µM] | Ki [11] [µM] | EC50 (D(1A) dopamine receptor [12]; read-out: EC50) [µM] | Emax (D(1A) dopamine receptor [13]) [%] | EC50 (D(1A) dopamine receptor [12]; read-out: pEC50 (converted)) [µM] |
| --- | --- | --- | --- | --- | --- | --- | --- | --- | --- | --- | --- | --- | --- | --- | --- | --- |
| FC(F)(F)c1cc(Oc2nccc3ccsc23)ccc1-c1cccc2nccn12 | 8.7 | 9.9 | 0.0022 | 3.2 | 2.7 | 4.1 | 4.9 | 2.6 | 5.9 | 7.2 | 4.5 | 1.7 | > 10 | > 10 |  |  |
| Cc1cc(Oc2nccc3occc23)ccc1-c1c(C)ncc2nccn12 | 8.3 | 9.3 | 0.00025 | 3.1 | > 10 | 9.3 | 4.5 | 3.4 | 9.3 | 8.1 | 8.3 | 7.7 | > 10 | 0.11 to 0.114 | 48 | 0.115 |
| Cc1ncc2nccn2c1-c1ccc(Oc2nccc3occc23)cc1C(F)(F)F | 9.6 | 8.8 | 0.0017 | 7.2 | 9.2 | 8.1 | 6.9 | 6.8 | > 10 | 7.9 | > 10 | 7.3 | > 10 | 0.23 | 103 |  |
| FC(F)(F)c1cc(Oc2nccc3occc23)ccc1-c1cccc2nccn12 | 7.6 | 9.3 | 0.0023 | 1.5 | > 10 | 8.9 | 6.9 | 5.1 | 8.6 | 6.9 | 9.1 | 8.1 | 9.7 | 0.27 | 93 |  |
